The source made the active and inactive calls. No cut-off for these calls is given here.

For experiment [1], the target named is T1, 5-hydroxytryptamine receptor 3A (Homo sapiens) (UniProt P46098).
T1 sequence (whole entry): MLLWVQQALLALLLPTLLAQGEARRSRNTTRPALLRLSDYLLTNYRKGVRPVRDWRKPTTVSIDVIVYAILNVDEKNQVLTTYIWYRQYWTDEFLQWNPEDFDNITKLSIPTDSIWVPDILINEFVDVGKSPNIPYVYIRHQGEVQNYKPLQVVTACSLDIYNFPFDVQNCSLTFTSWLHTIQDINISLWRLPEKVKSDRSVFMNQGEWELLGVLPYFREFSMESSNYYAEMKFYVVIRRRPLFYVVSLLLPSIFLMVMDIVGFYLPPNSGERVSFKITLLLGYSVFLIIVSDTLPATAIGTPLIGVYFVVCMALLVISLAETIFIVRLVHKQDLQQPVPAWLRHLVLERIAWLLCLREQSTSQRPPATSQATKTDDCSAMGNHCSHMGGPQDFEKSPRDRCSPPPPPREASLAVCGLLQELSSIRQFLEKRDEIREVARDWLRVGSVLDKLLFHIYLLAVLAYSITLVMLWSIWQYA
Put plainly: Inhibition of radioligand binding to 5HT3 at 10 uM. An outline of the steps: (§1)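 Part of an in vitro radioligand binding panel. Each target was tested against a potent standard radioligand for that site. The read-out was percent inhibition of specific binding, reported as an average value.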

Experiment [2] concerns the target Acetylcholinesterase (Homo sapiens) (UniProt P22303). The experiment can be described thus: Inhibition of AChE at 10 uM. The gist of the method: as §1
Experiment [3] concerns the target Mu-type opioid receptor (Homo sapiens) (UniProt P35372). Put plainly: Inhibition of radioligand binding to MOP receptor at 10 uM. An outline of the steps:
as §1

For experiment [4], the target named is Delta-type opioid receptor (Homo sapiens) (UniProt P41143). The experiment can be described thus: Inhibition of radioligand binding to DOP receptor at 10 uM. The gist of the method:
as §1

For experiment [5], the target named is Kappa-type opioid receptor (Homo sapiens) (UniProt P41145). The experiment can be described thus: Inhibition of radioligand binding to KOP receptor at 10 uM. An outline of the steps:
as §1

The target of experiment [6] is T2, Muscarinic acetylcholine receptor M5 (Homo sapiens) (UniProt P08912).
T2 sequence (whole entry): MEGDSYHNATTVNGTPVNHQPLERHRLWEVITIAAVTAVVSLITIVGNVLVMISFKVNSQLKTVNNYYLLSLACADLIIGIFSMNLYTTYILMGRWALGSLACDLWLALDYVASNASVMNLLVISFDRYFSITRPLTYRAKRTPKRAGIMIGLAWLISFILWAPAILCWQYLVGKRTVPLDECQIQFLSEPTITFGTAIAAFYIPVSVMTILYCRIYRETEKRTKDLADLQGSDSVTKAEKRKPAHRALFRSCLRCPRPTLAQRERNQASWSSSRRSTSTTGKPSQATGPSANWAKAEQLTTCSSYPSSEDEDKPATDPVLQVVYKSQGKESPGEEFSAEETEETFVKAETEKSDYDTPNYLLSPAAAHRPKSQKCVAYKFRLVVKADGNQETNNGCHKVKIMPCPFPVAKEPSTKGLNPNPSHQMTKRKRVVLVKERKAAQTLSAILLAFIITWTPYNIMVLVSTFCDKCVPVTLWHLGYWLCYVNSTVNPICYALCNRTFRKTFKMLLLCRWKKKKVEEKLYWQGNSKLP
Put plainly: Inhibition of radioligand binding to muscarinic M5 receptor at 10 uM. The gist of the method: as §1

Experiment [7] concerns the target Muscarinic acetylcholine receptor M3 (Homo sapiens) (UniProt P20309). The experiment can be described thus: Inhibition of radioligand binding to muscarinic M3 receptor at 10 uM. An outline of the steps:
as §1

Experiment [8] addresses D(2) dopamine receptor (Homo sapiens) (UniProt P14416). The experiment can be described thus: Inhibition of radioligand binding to D2L receptor at 10 uM. The gist of the method: as §1
Experiment [9] can be described thus: Inhibition of radioligand binding to alpha2 adrenergic receptor at 10 uM. An outline of the steps: as §1
Experiment [10] has as its target T3, 5-hydroxytryptamine receptor 2C (Homo sapiens) (UniProt P28335).
T3 sequence (whole entry): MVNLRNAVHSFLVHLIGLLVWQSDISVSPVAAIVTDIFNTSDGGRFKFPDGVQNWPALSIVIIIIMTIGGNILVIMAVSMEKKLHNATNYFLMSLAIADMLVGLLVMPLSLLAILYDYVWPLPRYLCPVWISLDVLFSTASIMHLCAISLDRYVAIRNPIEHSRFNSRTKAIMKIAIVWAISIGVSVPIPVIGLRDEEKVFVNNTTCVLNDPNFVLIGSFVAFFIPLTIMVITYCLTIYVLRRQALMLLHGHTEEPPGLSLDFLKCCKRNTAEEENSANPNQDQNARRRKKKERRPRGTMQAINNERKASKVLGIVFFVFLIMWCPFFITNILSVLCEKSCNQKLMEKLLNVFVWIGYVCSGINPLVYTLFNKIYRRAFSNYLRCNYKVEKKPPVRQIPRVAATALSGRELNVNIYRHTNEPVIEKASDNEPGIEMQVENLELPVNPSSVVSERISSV
Put plainly: Inhibition of radioligand binding to 5HT2C at 10 uM. The gist of the method:
as §1

Experiment [11] has as its target 5-hydroxytryptamine receptor 2A (Homo sapiens) (UniProt P28223). The experiment can be described thus: Inhibition of radioligand binding to 5HT2A at 10 uM. An outline of the steps:
as §1

Experiment [12] is described as follows: Displacement of [3H]idazoxan from rat cerebral cortex imidazole receptor 2 in presence of 1 uM yohimbine. In kind it is tissue-based.
For the next experiment, the target named is Nischarin (Homo sapiens, UniProt Q9Y2I1). Put plainly: Inhibition of radioligand binding to imidazole receptor 1 at 10 uM.
Nischarin, sequence (Q9Y2I1 whole entry): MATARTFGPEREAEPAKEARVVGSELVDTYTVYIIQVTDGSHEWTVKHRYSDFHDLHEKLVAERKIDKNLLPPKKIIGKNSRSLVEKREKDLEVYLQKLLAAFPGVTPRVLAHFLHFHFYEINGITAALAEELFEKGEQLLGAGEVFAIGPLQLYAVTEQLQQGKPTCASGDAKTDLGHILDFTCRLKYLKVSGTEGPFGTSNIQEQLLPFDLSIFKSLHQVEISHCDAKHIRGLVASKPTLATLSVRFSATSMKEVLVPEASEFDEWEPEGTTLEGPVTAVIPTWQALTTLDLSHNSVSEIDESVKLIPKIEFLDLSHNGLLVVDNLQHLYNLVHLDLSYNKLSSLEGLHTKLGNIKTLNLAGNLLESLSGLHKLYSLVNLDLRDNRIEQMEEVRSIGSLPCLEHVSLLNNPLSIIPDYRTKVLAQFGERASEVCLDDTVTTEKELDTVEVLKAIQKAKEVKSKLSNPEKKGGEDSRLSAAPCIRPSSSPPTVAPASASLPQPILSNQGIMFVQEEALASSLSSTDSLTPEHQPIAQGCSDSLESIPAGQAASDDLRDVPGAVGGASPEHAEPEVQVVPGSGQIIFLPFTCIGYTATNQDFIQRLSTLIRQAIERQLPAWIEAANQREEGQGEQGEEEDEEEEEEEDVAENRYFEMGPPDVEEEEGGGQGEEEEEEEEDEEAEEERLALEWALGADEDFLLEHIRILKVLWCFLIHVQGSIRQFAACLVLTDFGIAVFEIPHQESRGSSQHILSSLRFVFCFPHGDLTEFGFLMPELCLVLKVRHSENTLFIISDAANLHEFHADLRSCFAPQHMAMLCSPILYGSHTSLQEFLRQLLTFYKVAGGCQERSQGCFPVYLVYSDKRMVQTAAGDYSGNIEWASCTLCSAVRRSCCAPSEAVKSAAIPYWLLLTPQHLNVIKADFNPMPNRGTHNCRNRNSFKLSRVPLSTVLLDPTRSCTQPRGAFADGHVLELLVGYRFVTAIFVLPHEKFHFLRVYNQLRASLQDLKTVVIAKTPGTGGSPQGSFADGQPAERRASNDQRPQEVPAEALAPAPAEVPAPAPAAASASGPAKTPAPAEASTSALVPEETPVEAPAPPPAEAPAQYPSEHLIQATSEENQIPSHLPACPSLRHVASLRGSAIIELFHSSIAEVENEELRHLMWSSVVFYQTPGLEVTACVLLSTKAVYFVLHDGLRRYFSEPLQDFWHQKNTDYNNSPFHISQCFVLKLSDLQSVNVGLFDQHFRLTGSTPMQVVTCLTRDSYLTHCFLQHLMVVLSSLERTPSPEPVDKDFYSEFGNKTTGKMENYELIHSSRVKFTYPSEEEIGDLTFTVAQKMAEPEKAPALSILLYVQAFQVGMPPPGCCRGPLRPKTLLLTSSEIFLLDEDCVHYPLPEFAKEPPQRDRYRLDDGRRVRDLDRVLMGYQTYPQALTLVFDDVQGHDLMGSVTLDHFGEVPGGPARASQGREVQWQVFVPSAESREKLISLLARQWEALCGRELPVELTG
The nature of experiment [13]: Inhibition of radioligand binding to N-methyl D-aspartate receptor phencyclidine binding site at 10 uM. An outline of the steps:
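Radioligand binding panel. Values are average percentages of inhibition of specific binding, measured against potent standard ligands for each target.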

For experiment [14], the system named is Hippocampal neuron. The experiment can be described thus: Neuroprotective activity against Abeta-induced neuronal apoptosis in mouse hippocampal neurons assessed as reduction in total neuronal nuclei level at 30 uM pre-incubated for 4 hrs before Abeta challenge for 72 hrs by immunofluorescence microscopy. In kind it is functional, tissue-based. Conditions: Hippocampus. The gist of the method:
(§2)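 Primary mouse hippocampal neurons were exposed to Aβ (20 μM, 72 h) alone or with compound. Double immunofluorescence microscopy was then run for DNA fragmentation (TUNEL, green) and total neuronal nuclei (NeuN, red), with merged images. DNase-treated cells served as positive control.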

Experiment [15] has as its system Hippocampal neuron. The experiment can be described thus: Neuroprotective activity against Abeta-induced neuronal apoptosis in mouse hippocampal neurons assessed as reduction in DNA fragmentation at 30 uM pre-incubated for 4 hrs before Abeta challenge for 72 hrs by immunofluorescence microscopy. In kind it is functional, tissue-based. The note with it: Hippocampus. An outline of the steps:
as §2

Experiment [16] has as its system Hippocampal neuron. The experiment can be described thus: Neuroprotective activity in mouse hippocampal neurons assessed as Abeta-induced neuronal apoptosis at 30 uM pre-incubated for 4 hrs before Abeta challenge for 72 hrs by TUNEL assay (reference value: 100%). In kind it is functional. The note with it: Hippocampus. An outline of the steps:
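Aggregated Aβ (20 μM, 72 h) was applied to primary mouse hippocampal neurons with or without compound at 30 μM. Apoptosis was scored by TUNEL as the percentage of positive nuclei among total nuclei, referred to Aβ alone (100%). Medium-only cells were the negative control and DNase the positive control. n = 4, mean ± SEM, two-tailed Student's test.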

The species named for the next experiment is Mus musculus. Put plainly: Inhibition of imidazole receptor 2 in mouse hippocampal neurons assessed as reduction in tPA-induced Erk1/2 activation at 30 uM pre-incubated for 4 hrs before tPA stimulation by ELISA. The note with it: Hippocampus. The gist of the method:
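Primary mouse hippocampal neurons were stimulated with tPA (20 μg/mL, 1 h) with or without compound at 30 μM. Phospho-Erk1/2 was measured by ELISA with a phospho-specific antibody and normalized to total Erk1/2. Untreated cultures set the lower limit and tPA alone the upper limit.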

Mu-type opioid receptor (Homo sapiens), sequence (P35372 whole entry): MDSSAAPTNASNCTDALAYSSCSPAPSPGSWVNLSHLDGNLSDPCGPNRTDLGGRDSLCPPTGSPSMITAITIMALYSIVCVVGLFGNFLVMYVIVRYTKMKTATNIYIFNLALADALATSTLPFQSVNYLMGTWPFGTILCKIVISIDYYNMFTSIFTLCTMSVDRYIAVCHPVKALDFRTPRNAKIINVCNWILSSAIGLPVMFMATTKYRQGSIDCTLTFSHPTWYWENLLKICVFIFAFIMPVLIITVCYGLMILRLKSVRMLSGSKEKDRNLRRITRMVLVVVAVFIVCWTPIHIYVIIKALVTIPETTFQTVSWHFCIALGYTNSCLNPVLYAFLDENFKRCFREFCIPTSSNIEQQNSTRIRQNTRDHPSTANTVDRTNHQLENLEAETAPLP
Delta-type opioid receptor (Homo sapiens), sequence (P41143 whole entry): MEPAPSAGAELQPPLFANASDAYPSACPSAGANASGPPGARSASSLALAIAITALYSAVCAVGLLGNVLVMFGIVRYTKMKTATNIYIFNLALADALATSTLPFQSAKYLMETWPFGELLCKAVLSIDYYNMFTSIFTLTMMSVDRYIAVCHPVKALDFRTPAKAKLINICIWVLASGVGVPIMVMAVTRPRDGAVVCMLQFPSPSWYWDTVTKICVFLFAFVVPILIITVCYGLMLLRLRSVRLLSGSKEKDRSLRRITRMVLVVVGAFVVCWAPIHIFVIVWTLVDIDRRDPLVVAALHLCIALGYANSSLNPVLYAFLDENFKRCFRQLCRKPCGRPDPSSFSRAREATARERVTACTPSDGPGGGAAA
5-hydroxytryptamine receptor 2A (Homo sapiens), sequence (P28223 whole entry): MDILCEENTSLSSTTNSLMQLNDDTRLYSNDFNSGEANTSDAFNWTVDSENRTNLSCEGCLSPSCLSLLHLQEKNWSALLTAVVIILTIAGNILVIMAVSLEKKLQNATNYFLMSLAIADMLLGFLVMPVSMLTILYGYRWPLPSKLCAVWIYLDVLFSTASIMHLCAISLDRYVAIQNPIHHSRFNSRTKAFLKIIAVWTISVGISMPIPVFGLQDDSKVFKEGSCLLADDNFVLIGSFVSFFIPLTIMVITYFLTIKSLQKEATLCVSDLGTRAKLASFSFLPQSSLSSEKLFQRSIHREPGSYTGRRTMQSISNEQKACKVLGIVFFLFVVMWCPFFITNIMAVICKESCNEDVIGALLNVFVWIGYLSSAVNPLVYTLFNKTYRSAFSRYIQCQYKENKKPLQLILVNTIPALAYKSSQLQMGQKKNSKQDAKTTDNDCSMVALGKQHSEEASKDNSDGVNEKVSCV
Muscarinic acetylcholine receptor M3 (Homo sapiens), sequence (P20309 whole entry, looked up): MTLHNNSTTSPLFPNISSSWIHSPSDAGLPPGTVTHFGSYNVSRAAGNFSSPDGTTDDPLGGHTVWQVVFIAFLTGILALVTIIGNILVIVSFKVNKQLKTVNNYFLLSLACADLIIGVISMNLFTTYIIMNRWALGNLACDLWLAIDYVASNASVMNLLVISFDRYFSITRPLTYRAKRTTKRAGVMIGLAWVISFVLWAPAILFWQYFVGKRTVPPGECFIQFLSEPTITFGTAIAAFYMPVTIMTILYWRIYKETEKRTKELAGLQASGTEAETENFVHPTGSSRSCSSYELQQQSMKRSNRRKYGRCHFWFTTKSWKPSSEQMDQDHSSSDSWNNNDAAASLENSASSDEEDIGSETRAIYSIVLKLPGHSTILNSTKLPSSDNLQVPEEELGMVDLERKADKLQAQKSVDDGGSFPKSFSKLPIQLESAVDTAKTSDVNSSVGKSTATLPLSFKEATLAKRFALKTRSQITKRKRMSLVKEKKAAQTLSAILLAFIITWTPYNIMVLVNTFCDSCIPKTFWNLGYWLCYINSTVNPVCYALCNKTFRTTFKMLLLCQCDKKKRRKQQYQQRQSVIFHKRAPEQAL
Kappa-type opioid receptor (Homo sapiens), sequence (P41145 whole entry): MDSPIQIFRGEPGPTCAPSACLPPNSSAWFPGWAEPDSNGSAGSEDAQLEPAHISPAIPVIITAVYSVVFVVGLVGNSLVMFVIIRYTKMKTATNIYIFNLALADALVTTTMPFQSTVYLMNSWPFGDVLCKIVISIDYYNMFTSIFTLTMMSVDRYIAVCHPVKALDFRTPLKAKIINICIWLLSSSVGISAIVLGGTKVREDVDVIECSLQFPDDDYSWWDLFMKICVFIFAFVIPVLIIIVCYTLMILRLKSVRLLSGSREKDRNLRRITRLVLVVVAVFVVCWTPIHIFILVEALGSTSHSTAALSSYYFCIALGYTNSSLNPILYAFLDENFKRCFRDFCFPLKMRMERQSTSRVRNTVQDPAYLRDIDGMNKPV
D(2) dopamine receptor (Homo sapiens), sequence (P14416 whole entry): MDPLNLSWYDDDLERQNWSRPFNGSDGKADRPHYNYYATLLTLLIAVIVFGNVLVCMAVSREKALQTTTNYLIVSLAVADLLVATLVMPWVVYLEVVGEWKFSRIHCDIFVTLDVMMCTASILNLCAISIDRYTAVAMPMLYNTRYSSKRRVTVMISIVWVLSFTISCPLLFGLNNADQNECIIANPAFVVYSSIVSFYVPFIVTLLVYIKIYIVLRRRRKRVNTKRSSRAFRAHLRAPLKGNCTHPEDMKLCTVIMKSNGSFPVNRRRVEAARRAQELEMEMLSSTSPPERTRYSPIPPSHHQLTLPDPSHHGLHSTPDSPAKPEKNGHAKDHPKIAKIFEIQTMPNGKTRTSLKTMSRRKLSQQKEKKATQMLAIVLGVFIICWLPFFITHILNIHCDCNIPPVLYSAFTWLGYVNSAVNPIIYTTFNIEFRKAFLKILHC
Acetylcholinesterase (Homo sapiens), sequence (P22303 whole entry): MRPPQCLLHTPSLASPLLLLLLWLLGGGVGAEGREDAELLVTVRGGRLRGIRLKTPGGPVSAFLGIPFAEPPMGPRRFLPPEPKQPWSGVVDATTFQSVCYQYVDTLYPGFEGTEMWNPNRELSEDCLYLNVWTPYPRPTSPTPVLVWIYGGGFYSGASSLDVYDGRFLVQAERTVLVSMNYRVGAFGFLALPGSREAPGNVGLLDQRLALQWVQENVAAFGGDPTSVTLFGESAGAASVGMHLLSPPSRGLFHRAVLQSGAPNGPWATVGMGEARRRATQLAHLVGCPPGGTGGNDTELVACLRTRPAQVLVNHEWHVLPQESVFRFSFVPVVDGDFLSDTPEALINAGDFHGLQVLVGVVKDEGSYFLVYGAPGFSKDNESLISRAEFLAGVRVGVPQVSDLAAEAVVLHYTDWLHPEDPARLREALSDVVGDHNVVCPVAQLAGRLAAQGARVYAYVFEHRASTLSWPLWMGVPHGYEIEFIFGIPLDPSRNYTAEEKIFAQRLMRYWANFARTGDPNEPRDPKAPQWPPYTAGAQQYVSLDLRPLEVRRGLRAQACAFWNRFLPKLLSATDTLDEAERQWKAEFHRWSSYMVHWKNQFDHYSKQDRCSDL

Turning to `CN1CCNC(c2ccccc2)C1` (centres undefined), the inhibition in [1], in experiment [2], in experiment [3], in experiment [4], in [5] and in experiment [6] was under 20% in each case. For the same molecule, the inhibition in experiment [7] was under 20%; in [8] it was under 20%; in [9], under 20%; in experiment [10] it was under 20%; in [11] it was under 20%; on Nischarin, 36%. In addition, in experiment [12], the Ki worked out at 18 µM. The inhibition entry in experiment [13] was “inactive”. In addition, the outcome in the experiment with Hippocampal neuron [14], in the experiment with Hippocampal neuron [15] and with Hippocampal neuron [16] was Active. In addition, the “inhibition of tPA-induced Erk1/2 activation (active/inactive call)” value (“inhibition … (active/inactive call)” for short) in the experiment listed under Mus musculus is “Active”.
For `NCC12CCC3CC(CC3C1)C2` (centres undefined), the inhibition in [1], in experiment [2], in [3], in [4], in [5] and in [6] was under 20% in each case. Besides, the inhibition (in experiment [7]; in [8]; in experiment [9]; in [10]; in experiment [11]; on Nischarin) was under 20% throughout. In experiment [12], the Ki was determined as 26 µM. In experiment [13], the inhibition entry is “inactive”. Also, the result in the experiment on Hippocampal neuron [14], in the experiment on Hippocampal neuron [15] and in the experiment on Hippocampal neuron [16] was Active. For the same molecule, the “inhibition … (active/inactive call)” value in the experiment filed under Mus musculus was “Active”.
Regarding `CN(C)C(CN)c1ccccc1Cl` (centres undefined), the inhibition in [1], in experiment [2], in [3], in experiment [4], in experiment [5] and in experiment [6] was under 20% each time. The inhibition (in [7]; in experiment [8]; in experiment [9]; in [10]; in [11]; on Nischarin) was under 20% in each case. Moreover, the inhibition constant Ki in [12] was determined as 14 µM. In experiment [13], the inhibition entry is “inactive”. For the same molecule, the outcome in the experiment on Hippocampal neuron [14], in the experiment with Hippocampal neuron [15] and with Hippocampal neuron [16] was Active. Moreover, in the experiment listed under Mus musculus, the “inhibition … (active/inactive call)” value was “Active”.

The record behind these values is ChEMBL document CHEMBL2176910, “Identification of small molecule inhibitors of amyloid β-induced neuronal apoptosis acting through the imidazoline I(2) receptor” (J Med Chem, 2012).
